Source: ChEMBL document CHEMBL1629431, “Synthesis and antitumor activity of some 2, 3-disubstituted quinazolin-4(3H)-ones and 4, 6- disubstituted- 1, 2, 3, 4-tetrahydroquinazolin-2H-ones” (2010)

Experiments:
Type in all cases: functional
[1] = system: OVCAR-8; experiment: Growth inhibition of human OVCAR8 cells at 10 uM after 48 hrs by coulter counter method; details: OVCAR-8, 48 h, read-out: GI
Method in brief: (§1)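 Single high-dose NCI 60-cell-line panel screen across nine tumor subpanels. Test solutions (0.2 mL) were added in duplicate to wells holding 1.8 mL of culture at 6 × 10⁴ cells/mL. Controls got PBS and DMSO at identical dilutions. Incubation was 48 h at 37 °C in humidified 5% CO₂. Cells were diluted 10-fold in saline, Coulter-counted and dilution-corrected. Results were expressed as percent growth inhibition versus control.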

[2] = system: MDA-MB-231; experiment: Growth inhibition of human MDA-MB-231 cells at 10 uM after 48 hrs by coulter counter method; details: MDA-MB-231, 48 h, read-out: GI; method in brief: as §1
[3] = Growth inhibition of human Hs 578T cells at 10 uM after 48 hrs by coulter counter method; details: read-out: GI; method in brief: as §1
[4] = system: COLO 205; experiment: Growth inhibition of human COLO205 cells at 10 uM after 48 hrs by coulter counter method; details: COLO 205, 48 h, read-out: GI; method in brief: as §1
[5] = system: U-251; experiment: Growth inhibition of human U251 cells at 10 uM after 48 hrs by coulter counter method; details: U-251, 48 h, read-out: GI; method in brief: as §1
[6] = system: SF-268; experiment: Growth inhibition of human SF268 cells at 10 uM after 48 hrs by coulter counter method; details: SF-268, 48 h, read-out: GI; method in brief: as §1
[7] = system: HL-60(TB); experiment: Growth inhibition of human HL-60(TB) cells at 10 uM after 48 hrs by coulter counter method; details: HL-60, 48 h, read-out: GI
Method in brief: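 Part of the NCI 60-cell-line single-high-dose panel. Cells were seeded at 6 × 10⁴ cells/mL with test solution in duplicate wells, alongside PBS/DMSO controls at identical dilutions. Plates were held 48 h at 37 °C in a humidified 5% CO₂ incubator. Cells were then diluted 10-fold in saline and counted by Coulter counter, with counts corrected for dilution. Results are percent growth of treated cells, reported as GI %.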

[8] = system: SN12C; experiment: Growth inhibition of human SN12C cells at 10 uM after 48 hrs by coulter counter method; details: read-out: GI; method in brief: as §1
[9] = system: MCF7; experiment: Growth inhibition of human MCF7 cells at 10 uM after 48 hrs by coulter counter method; details: MCF7, 48 h, read-out: GI; method in brief: as §1
[10] = system: UO-31; experiment: Growth inhibition of human UO31 cells at 10 uM after 48 hrs by coulter counter method; details: UO-31, 48 h, read-out: GI; method in brief: as §1
[11] = system: IGROV-1; experiment: Growth inhibition of human IGROV1 cells at 10 uM after 48 hrs by coulter counter method; details: IGROV-1, 48 h, read-out: GI; method in brief: as §1
[12] = system: MOLT-4; experiment: Growth inhibition of human MOLT4 cells at 10 uM after 48 hrs by coulter counter method; details: MOLT-4, 48 h, read-out: GI; method in brief: as §1
[13] = system: SF-539; experiment: Growth inhibition of human SF539 cells at 10 uM after 48 hrs by coulter counter method; details: SF-539, 48 h, read-out: GI; method in brief: as §1
[14] = system: SK-MEL-2; experiment: Growth inhibition of human SK-MEL-2 cells at 10 uM after 48 hrs by coulter counter method; details: SK-MEL-2, 48 h, read-out: GI; method in brief: as §1
[15] = system: KM12; experiment: Growth inhibition of human KM12 cells at 10 uM after 48 hrs by coulter counter method; details: KM12, 48 h, read-out: GI; method in brief: as §1
[16] = system: SK-MEL-28; experiment: Growth inhibition of human SK-MEL-28 cells at 10 uM after 48 hrs by coulter counter method; details: SK-MEL-28, 48 h, read-out: GI; method in brief: as §1
[17] = system: 786-0; experiment: Growth inhibition of human 786-0 cells at 10 uM after 48 hrs by coulter counter method; details: 786-0, 48 h, read-out: GI; method in brief: as §1
[18] = system: T47D; experiment: Growth inhibition of human T47D cells at 10 uM after 48 hrs by coulter counter method; details: read-out: GI; method in brief: as §1
[19] = system: NCI-H226; experiment: Growth inhibition of human NCI-H226 cells at 10 uM after 48 hrs by coulter counter method; details: NCI-H226, 48 h, read-out: GI; method in brief: as §1
[20] = system: M14; experiment: Growth inhibition of human M14 cells at 10 uM after 48 hrs by coulter counter method; details: M14, 48 h, read-out: GI; method in brief: as §1
[21] = system: NCI-H23; experiment: Growth inhibition of human NCI-H23 cells at 10 uM after 48 hrs by coulter counter method; details: NCI-H23, 48 h, read-out: GI; method in brief: as §1
[22] = system: UACC-62; experiment: Growth inhibition of human UACC62 cells at 10 uM after 48 hrs by coulter counter method; details: UACC-62, 48 h, read-out: GI; method in brief: as §1
[23] = system: SNB-75; experiment: Growth inhibition of human SNB75 cells at 10 uM after 48 hrs by coulter counter method; details: SNB-75, 48 h, read-out: GI; method in brief: as §1
[24] = system: OVCAR-4; experiment: Growth inhibition of human OVCAR4 cells at 10 uM after 48 hrs by coulter counter method; details: OVCAR-4, 48 h, read-out: GI; method in brief: as §1
[25] = system: PC-3; experiment: Growth inhibition of human PC3 cells at 10 uM after 48 hrs by coulter counter method; details: PC-3, 48 h, read-out: GI; method in brief: as §1
[26] = system: NCI-H522; experiment: Growth inhibition of human NCI-H522 cells at 10 uM after 48 hrs by coulter counter method; details: NCI-H522, 48 h, read-out: GI; method in brief: as §1
[27] = system: MDA-MB-468; experiment: Growth inhibition of human MDA-MB-468 cells at 10 uM after 48 hrs by coulter counter method; details: MDA-MB-468, 48 h, read-out: GI; method in brief: as §1
[28] = system: SK-OV-3; experiment: Growth inhibition of human SKOV3 cells at 10 uM after 48 hrs by coulter counter method; details: SK-OV-3, 48 h, read-out: GI; method in brief: as §1
[29] = system: SR; experiment: Growth inhibition of human SR cells at 10 uM after 48 hrs by coulter counter method; details: read-out: GI; method in brief: as §1
[30] = system: HCT-116; experiment: Growth inhibition of human HCT116 cells at 10 uM after 48 hrs by coulter counter method; details: HCT-116, 48 h, read-out: GI; method in brief: as §1
[31] = system: CAKI-1; experiment: Growth inhibition of human Caki1 cells at 10 uM after 48 hrs by coulter counter method; details: CAKI-1, 48 h, read-out: GI; method in brief: as §1
[32] = system: K562; experiment: Growth inhibition of human K562 cells at 10 uM after 48 hrs by coulter counter method; details: K562, 48 h, read-out: GI; method in brief: as §1
[33] = system: CCRF-CEM; experiment: Growth inhibition of human CCRF-CEM cells at 10 uM after 48 hrs by coulter counter method; details: read-out: GI; method in brief: as §1
[34] = system: HOP-92; experiment: Growth inhibition of human HOP92 cells at 10 uM after 48 hrs by coulter counter method; details: HOP-92, 48 h, read-out: GI; method in brief: as §1
[35] = system: A549; experiment: Growth inhibition of human A549 cells at 10 uM after 48 hrs by coulter counter method; details: A549, 48 h, read-out: GI; method in brief: as §1

Measured: inhibition of growth at 10 µM

COc1ccc(C(=O)CSc2nc3ccccc3c(=O)n2-c2ccc(Cl)cc2)cc1
65.1%: [5]
38.4%: [20]
48.8%: [6]
71.1%: [23]
35.4%: [27]
53.5%: [24]
< 30%: [26]
34.2%: [14]
40.9%: [2]
48.9%: [4] | [11]
76.2%: [1]
48.6%: [13]
41.3%: [17]
37.2%: [10]
37.3%: [16]
42.2%: [22]
44.7%: [28]
30%: [3] | [7] | [8] | [9] | [12] | [15] | [18] | [19] | [21] | [25] | [29] | [30]

COc1ccc(-c2nnc(Nc3nc4ccccc4c(=O)n3-c3ccccc3)s2)cc1
58.9%: [4]
30%: [2] | [3] | [5] | [6] | [7] | [8] | [9] | [10] | [11] | [31] | [12] | [13] | [14] | [15] | [16] | [17] | [18] | [19] | [20] | [32] | [21] | [33] | [22] | [23] | [24] | [25] | [34] | [26] | [27] | [28] | [29] | [30] | [35]
